KCNQ1 inh: human KCNQ1 channel inhibition. 310,000 compounds, 1.3% hits. CHO-K1 KCNQ1, FluxOR thallium flux fluorescence; stronger effect = higher value. B-score at 10 µM. P51787;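 active = compounds whose thallium flux B-score, printed positive for inhibition, exceeds three library SD while starting fluorescence stays within three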;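 note: channel opened by potassium depolarization with thallium stimulus after 20 min compound exposure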
KCNK3 block: human KCNK3 channel inhibition, primary screen; O14649; B-score at 10 µM; CHO-KCNK3 thallium flux, FluxOR fluorescence; stronger effect = lower value; 340,000 compounds, 0.84% hits;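 active = B-score under library mean minus 4 SD, starting fluorescence ratio at most library mean plus 5 SD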;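 note: more negative B-score means stronger inhibition of thallium flux through KCNK3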
hERG protect: shields human hERG channel from block by proarrhythmic agents; Q12809; activation (rescue from dofetilide block), less the hit threshold, % at 10 µM; CHO-hERG, FluxOR thallium flux, dofetilide IC70 present; AID 1511; 310,000 compounds, 0.51% hits;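 active = activation above the mean of controls blocked by dofetilide plus 5 SD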;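 note: thallium influx through hERG after potassium depolarization seen as dye fluorescence rise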
KCNQ1 act: potentiators or activators of human KCNQ1 potassium channel; 310,000 compounds, 0.35% hits; CHO-K1 KCNQ1, thallium flux FluxOR fluorescence; stronger effect = higher value; P51787; B-score at 10 µM;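 active = fluorescence ratio B-score, a plate-corrected score, at least three library SD, with initial intensity B-score within 5 SD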
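System: CHO-K1 cells stably expressing KCNQ1 / Medium: assay buffer for compound exposure, DMSO matched across wells / Reagent: thallium- and potassium-containing depolarizing buffer / Compound: one concentration, matched DMSO / Incubation: 20 min compound pretreatment at room temperature / Measured by: kinetic FluxOR fluorescence, 10 s baseline plus 110 s post-stimulus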
KCNK9 inh: inhibitors of human KCNK9 two-pore domain potassium channel; AID 488922; HEK293 KCNK9, FluxOR thallium flux fluorescence; stronger effect = lower value; 310,000 compounds, 1.2% hits; B-score at 10 µM;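 active = ratio B-score over 3 SD below the library mean, with starting fluorescence within 5 SD of its mean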;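 note: negative B-score means less thallium flux so channel inhibition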
Kir21 block: Kir2.1 (mouse) channel inhibition; P35561; HEK293-Kir2.1, FluxOR thallium flux fluorescence; stronger effect = lower value; B-score at 10 µM; 310,000 compounds, 0.85% hits; AID 1672;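 active = fluorescence ratio B-score at or below minus 3 SD of library scores, with starting-brightness B-score within 2 SD, cut at about -4.2 in these data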;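 note: channel flux triggered by added potassium and thallium sulfate stimulus; B-score of peak minus minimum fluorescence over baseline after thallium stimulus; more negative B-score means stronger Kir2.1 block with less thallium influx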
Each line names hits and unclear results; the compound was inactive in the other large screens. This is a sample that favours compounds with a hit; in the whole collection about 3.7% have one here.

Cc1ccc2nc(C3CCN(S(=O)(=O)c4ccc5ccccc5c4)CC3)[nH]c2c1	KCNQ1 act 8
O=C(NCCS(=O)(=O)N1CCCCC1)c1ccccc1	none
Cn1c(CNc2nc(-c3ccccc3)cs2)nnc1SCC(=O)OC1CCCCC1	Kir21 block -5.4
CN1CCCN(C(=O)CNC(=O)c2ccc(Cl)cc2Cl)CC1	none (no result: KCNQ1 inh, hERG protect, KCNQ1 act, KCNK9 inh, Kir21 block)
CCOc1ccc2[nH]c(C(=O)N/N=C/c3ccccc3OC)cc2c1	KCNK9 inh -7.92
Cc1ccc(S(=O)(=O)N2CCCC2C(=O)NCc2ccc3c(c2)OCO3)cc1 (stereo unspecified)	hERG protect 9.9
CCOC(=O)C1=C(O)c2ccccc2C(=O)/C1=C\c1ccc(C)cc1	none (no result: KCNQ1 inh, hERG protect, KCNQ1 act, KCNK9 inh, Kir21 block)
Cc1ccccc1-n1c(C)cc(/C=N/NC(=O)c2ccncc2)c1C	KCNQ1 act 11
N#Cc1ccc(CSc2nnc(Cc3cccs3)n2Cc2ccco2)cc1	Kir21 block -6.1
Cc1coc2cc3oc(=O)ccc3cc12	none
COc1ccccc1N1CCN(C(=O)C(CC(C)C)NC(=O)C2CCCCC2)CC1 (stereo unspecified)	none
O=C1OC(c2ccccc2)(c2ccc(O)cc2)c2ccccc21 (stereo unspecified)	none (no result: KCNQ1 inh, hERG protect, KCNQ1 act, KCNK9 inh, Kir21 block)
O=C(CSc1ccc(F)cc1)Nc1ccccc1N1CCOCC1	Kir21 block -13
CC[n+]1c(/C=C/N(C)c2ccccc2)oc2ccccc21	KCNQ1 inh 8
COc1ccc(CN2CCCC(C(=O)c3cccc(C(F)(F)F)c3)C2)cc1O (stereo unspecified)	Kir21 block -12.2
CSc1ccc(/C=N/NC(=O)c2cccs2)cc1	hERG protect 25, KCNQ1 act 46
O=C(NC1CCCCC1)C(c1ccccc1)N(Cc1ccc2c(c1)OCO2)C(=O)c1cnsn1 (stereo unspecified)	KCNQ1 inh 6
Cc1ccc(CNC(=O)C2CCCN2S(=O)(=O)c2ccc(Cl)cc2)cc1 (stereo unspecified)	none
CC(=O)Cc1nsc(NC(=O)c2cccs2)n1	hERG protect 12
CCCn1c(-c2ccc(OC)cc2)nc2ccccc21	Kir21 block -4.49
CC(=O)Cc1nsc(NC(=O)c2ccccc2)n1	none
CCCCCCc1cc2cc(-c3nnc(-c4ccccc4O)o3)c(=O)oc2cc1O	none
COc1ccc(N=C2O/C(=C/c3sc(=S)n(CC4CCCO4)c3O)N=C2C#N)cc1 (stereo unspecified)	KCNQ1 inh 10
COC(=O)C(CC(C)C)NC(=O)CSc1nc(-c2ccccc2)c(C#N)c(=O)[nH]1 (stereo unspecified)	hERG protect 5.3
O=C(O)C1CCN(C(=O)CSc2nc3ccccc3s2)CC1	none
CC(Oc1ccc(Cl)cc1)C(=O)N1CCN(C(=O)c2ccco2)CC1 (stereo unspecified)	none (no result: KCNQ1 inh, hERG protect, KCNQ1 act, KCNK9 inh, Kir21 block)
COc1ccc(Cl)cc1NC(=O)CN(C)C(=O)c1cccc2cccnc12	none (no result: KCNQ1 inh, hERG protect, KCNQ1 act, KCNK9 inh, Kir21 block)
Cn1c(=O)c2[nH]c(Cc3ccsc3)nc2n(C)c1=O	none (no result: KCNQ1 inh, hERG protect, KCNQ1 act, KCNK9 inh, Kir21 block)
CC(=O)C(=Nc1ccc(Cl)cc1Cl)NNc1cccc(Cl)c1	KCNQ1 inh 10
CCOC(=O)C1=C(Cn2cnc3ccccc32)NC(=O)NC1c1cc(C)ccc1C (stereo unspecified)	hERG protect 13
O=C(Nc1ccc(C(=O)O)cc1)Nc1cccc([N+](=O)[O-])c1	KCNQ1 inh 7
O=C1C(Cl)=C(Nc2ccc3cn[nH]c3c2)C(=O)c2ccccc21	KCNQ1 inh 9
O=[N+]([O-])c1cc([N+](=O)[O-])c2oc(-c3ccccc3)c(Br)c2c1O	KCNQ1 inh 8
CCc1ccc2c(c1)c(N=NC1=NC(=O)CS1)c(O)n2CC	hERG protect 7.7, KCNQ1 act 16
C[C@@H]([C@H](O)c1ccccc1)N(C)C(=S)Nc1ccccc1	none
N#CC(CCc1ccccc1[N+](=O)[O-])(CCc1ccccc1[N+](=O)[O-])C(N)=O	none (no result: KCNQ1 inh, hERG protect, KCNQ1 act, KCNK9 inh, Kir21 block)
COc1cccc(C(=O)OC(C)CN2CCCC2)c1 (stereo unspecified)	none
CCN(CC)S(=O)(=O)c1ccc(Cl)c(OC)c1	none
CCOc1ccc(CN(CCC#N)C(=S)NC(=O)c2ccccc2)cc1	KCNQ1 act 11
O=C(c1cc(F)ccc1F)C1CCCN(Cc2cccn2-c2ccccn2)C1 (stereo unspecified)	none
CCN(CC)C(=O)/C=C/c1ccc(OC)c(S(=O)(=O)N2CCCCC2)c1	none
CC(=O)N1Cc2ccccc2C(C)CC12CCCCC2 (stereo unspecified)	Kir21 block -7.35
O=C(Nc1ccc2c(c1)OCO2)C1CCCN1C(=O)Nc1ccccc1F (stereo unspecified)	hERG protect 5.6
C=CCSC1=C(C#N)C(c2ccccc2)CC(=O)N1 (stereo unspecified)	none
O=C(NC1CCCC1)c1ccc(Br)o1	hERG protect 4.6
O=Cc1s/c(=N\S(=O)(=O)c2ccccc2)n(CCCCl)c1Cl	hERG protect 7.4
CCc1ccc(NC(=O)CN(CC(=O)Nc2ccc(CC)cc2)CC(C)O)cc1 (stereo unspecified)	none
CCOc1ccc(-n2cc(-c3ccccc3)c3c(=S)nc[nH]c32)cc1	KCNQ1 act 39
COc1ccc(/C=N\NC(=O)c2ccc(-c3ccccc3)cc2)cc1COC(C)=O	none
Cc1ccc(NNC(=O)C(O)(c2cccc(C(F)(F)F)c2)c2cccc(C(F)(F)F)c2)cc1	none
CCCC(=O)NC(=S)Nc1ccccc1N1CCOCC1	none
CN1CCN(c2nc(-c3cccs3)cc(C(F)(F)F)n2)CC1	KCNQ1 act 10
Cc1ccc(C(=O)Nc2cccc([N+](=O)[O-])c2)cc1S(=O)(=O)Nc1ccc(NC(=O)c2ccccc2)cc1	none
CC(C)(C)c1ccc(OC(=O)c2cccnc2)cc1	Kir21 block -4.5
Nn1c(C2CCC2)nc2cc(Cl)ccc2c1=O	none
CCCCNS(=O)(=O)c1ccc2nc(SCC(=O)Nc3sccc3C#N)[nH]c2c1	KCNQ1 inh 11
COc1ccc(-c2noc(C3CCCN(S(=O)(=O)c4ccc(C)c(Cl)c4)C3)n2)cc1OC (stereo unspecified)	none
COc1ccc(-n2c(-c3ccc(Br)cc3)c[n+]3c2CCc2ccccc2-3)cc1	KCNQ1 inh 10, Kir21 block -5.89
Oc1c(N=NC(=S)Nc2ccccc2F)c2ccccc2n1Cc1ccc(Cl)cc1	hERG protect 25, KCNQ1 act 8
